The source of these data is ChEMBL document CHEMBL1129651, “3-Phenyl-substituted imidazo[1,5-alpha]quinoxalin-4-ones and imidazo[1,5-alpha]quinoxaline ureas that have high affinity at the GABAA/benzodiazepine receptor complex” (J Med Chem, 1996).

The target in test [1] is GABA-A receptor; anion channel (Rattus norvegicus) (UniProt O09028+P15431+P18506+P18508+P19969+P20236+P23574+P23576+P28471+P28473+P30191+P62813+P63079+P63138+Q91ZM7+Q9ES14).
The test system of the next test is Rattus norvegicus. Put plainly: Ability to antagonize metrazole-induced seizures (clonic and tonic) in rats after intraperitoneal injection. The following applies: ip.
The target of test [2] is GABA-A receptor; anion channel. The test is described as follows: Binding affinity against benzodiazepine receptor (BzR) in rat cortical membranes determined by competition experiments with radiolabeled [3H]flunitrazepam (Fnz). The class given is cell membranes.
Test [3] is filed under the species Mus musculus. Put plainly: Compound was tested for ethanol potentiation expressed as the loss of traction response (muscle relaxation). In kind it is functional. Summed up:
(§1)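 Male CF-1 mice given 50% aqueous ethanol orally (7.5 mL/kg) plus test compound sc in 0.25% aqueous methyl cellulose (10 mL/kg). Tested 30 min later. Traction: hindlimb placed on wire within 10 s when suspended by forepaws. Righting: rolls onto feet within 10 s when released on its back. Six mice per dose; ED50s determined.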

Test [4] is filed under the species Mus musculus. The test is described as follows: Compound was tested for ethanol potentiation expressed as loss of righting reflex (anesthesia). The class given is functional. In a few lines:
as §1

The species named for test [5] is Mus musculus. Put plainly: Acute electroshock physical dependence activity (drug MA50/V122 MA50). The class given is functional. Summed up:
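Male CF-1 mice, 10/group, dosed sc twice daily for 3 days (0800, then 2 times that dose at 1600). Flumazenil 2.5 mg/kg iv in 5% aqueous N,N-dimethylacetamide given 24 h after the last dose. 5 min later electroshock seizure threshold estimated by up-down method (0.05 log steps; transpinnal 0.6 ms pulses, 100 Hz, 0.2 s). Comparison is against a saline-treated, flumazenil-injected control group.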

The species named for test [6] is Mus musculus. Put plainly: Antagonism of benzodiazepine traction in mice. In kind it is functional. In a few lines:
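Male CF-1 mice given triazolam 1 mg/kg ip together with test compound ip, starting at 100 mg/kg, in 0.25% aqueous methyl cellulose. Dose-response run on 0.5 log scale. Loss of traction scored 15 min later. Absence of the expected loss marks antagonism. ED50 taken from lower doses.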

Usually ED50 stands for the dose at which the effect has come halfway, by size or by number of responders. For orientation: Ki means the equilibrium dissociation constant of an inhibitor or competing ligand from its target. On to `COc1ccc(-c2ncn3c2c(=O)n(C(C)C)c2cc(F)ccc23)cc1`, for which the TBPS shift in test [1] worked out at 0.97. The compound also came in with a median effective dose (ED50) in the test on Rattus norvegicus greater than 50 mg/kg. Further, in test [2], the affinity corresponds to a Ki of 81.5 nM.
Regarding `O=C(N1CCCC1)N1Cc2c(-c3ccccc3)ncn2-c2ccccc21`, the TBPS shift in test [1] came out at 0.69.
`COc1ccc(-c2ncn3c2c(=O)n(C(C)C)c2ccccc23)cc1`: the TBPS shift in test [1] amounted to 0.75. In addition, the ED50 is greater than 30 mg/kg in the test listed under Mus musculus [3], 12.5 mg/kg with Rattus norvegicus and greater than 30 mg/kg in the test listed under Mus musculus [4]. Further, the Ki in test [2] turned out to be 31.7 nM.
Regarding `O=C(N1CCOCC1)N1Cc2c(-c3ccc(F)cc3)ncn2-c2ccc(F)cc21`, the TBPS shift in test [1] is 0.7. In the test filed under Mus musculus [5], this compound had an Activity of 0.7. For the same compound, the 50% effective dose (ED50) is 5 mg/kg in the test listed under Mus musculus [3], greater than 30 mg/kg in the test listed under Mus musculus [6], 0.14 mg/kg with Rattus norvegicus and 17 mg/kg in the test listed under Mus musculus [4]. The Ki in test [2] stood at 2.16 nM.
For the compound `CCNC(=O)N1Cc2c(-c3ccc(F)cc3)ncn2-c2ccccc21`, the TBPS shift in test [1] was 0.42. Moreover, in the test on Rattus norvegicus, the ED50 is greater than 50 mg/kg. Moreover, the Ki in test [2] was found to be 48.6 nM.
`COc1ccccc1-c1ncn2c1c(=O)n(C(C)C)c1ccccc12` gave a Ki in test [2] greater than 10000 nM.
On to `CN(C)C(=O)N1Cc2c(-c3ccccc3)ncn2-c2ccccc21`, for which the TBPS shift in test [1] was found to be 0.4. For the same compound, in test [2], the Ki was found to be 3.41 nM.
In the test listed under Mus musculus [5], `Cc1ccc(-c2ncn3c2CN(C(=O)N(C)C)c2ccccc2-3)cc1` registered an Activity of 0.87. In addition, the 50% effective dose (ED50) in the test on Rattus norvegicus amounted to 4.4 mg/kg. In test [2], this compound yielded an inhibitory constant (Ki) of 11.1 nM.
With `O=C(N1CCCCC1)N1Cc2c(-c3ccccc3)ncn2-c2ccccc21`, the TBPS shift in test [1] was 0.52. Moreover, the Activity in the test listed under Mus musculus [5] came out at 0.82. Moreover, the ED50 in the test filed under Mus musculus [3] is 0.5 mg/kg; in the test filed under Mus musculus [6] it was greater than 30 mg/kg; with Rattus norvegicus it was 4.5 mg/kg; in the test listed under Mus musculus [4], greater than 30 mg/kg. The same compound displayed a Ki in test [2] of 1.65 nM.
Take `CC1(C)c2c(-c3ccc(F)cc3)ncn2-c2ccccc2N1C(=O)N1CCCC1`: in test [1], the TBPS shift was 0.6. The ED50 in the test with Rattus norvegicus is greater than 50 mg/kg. The same compound gave a Ki in test [2] of 12.6 nM.
With `O=C(N1CCOCC1)N1Cc2c(-c3ccc(F)cc3)ncn2-c2cccc(Cl)c21`, the TBPS shift in test [1] was determined as 0.44. For the same compound, in the test listed under Mus musculus [5], the Activity is 0.86. The ED50 in the test with Rattus norvegicus was 3.7 mg/kg. The same compound showed a Ki in test [2] of 2.97 nM.
On to `O=C(N1CCOCC1)N1Cc2c(-c3ccc(F)cc3)ncn2-c2ccccc21`, for which, in test [1], the TBPS shift came to 0.54. The compound also yielded an Activity in the test filed under Mus musculus [5] of 0.67. Also, the ED50 in the test on Rattus norvegicus was 0.3 mg/kg. Also, the affinity in test [2], expressed as Ki, was 1.61 nM.
As to `Cc1ccc(-c2ncn3c2c(=O)n(C(C)C)c2ccccc23)cc1`, the TBPS shift in test [1] was 1.09. Also, the ED50 in the test on Rattus norvegicus is greater than 50 mg/kg. The same compound showed a Ki in test [2] of 174 nM.
Take `Cc1ccc(-c2ncn3c2CN(C(=O)N2CCCC2)c2ccccc2-3)cc1`: the TBPS shift in test [1] amounted to 1.19. In test [2], this compound came in with a Ki of 1.54 nM.
As to `CC1CN(C(=O)N2Cc3c(-c4ccc(F)cc4)ncn3-c3cccc(Cl)c32)CC(C)N1C` (stereo unspecified), the TBPS shift in test [1] worked out at 0.62. The compound further registered an Activity in the test listed under Mus musculus [5] of 0.8. Besides, the ED50 in the test listed under Mus musculus [6] is greater than 30 mg/kg; with Rattus norvegicus, 1.8 mg/kg. The Ki in test [2] was 47.4 nM.
As to `O=C(c1cccc(F)c1)N1Cc2c(-c3ccc(F)cc3)ncn2-c2ccccc21`, the TBPS shift in test [1] turned out to be 1.06. In addition, in the test filed under Mus musculus [5], the Activity was 0.87. This compound also had an ED50 in the test with Rattus norvegicus of 1.3 mg/kg. The compound further yielded a Ki in test [2] of 5.91 nM.
In the test listed under Mus musculus [5], `CN1C(=O)CN=C(c2ccccc2)c2cc(Cl)ccc21` [DIAZEPAM] returned an Activity of 18.2. Besides, the values for the ED50 in the test listed under Mus musculus [3], in the test with Rattus norvegicus and in the test listed under Mus musculus [4] were 0.54 mg/kg, 0.5 mg/kg and 0.86 mg/kg, respectively.
For `CC1CN(C(=O)N2Cc3c(-c4ccc(F)cc4)ncn3-c3ccccc32)CC(C)N1C` (stereo unspecified), in test [1], the TBPS shift worked out at 0.31. Besides, the Activity in the test filed under Mus musculus [5] was 0.8. Besides, the ED50 in the test filed under Mus musculus [6] is greater than 30 mg/kg; in the test on Rattus norvegicus, 13 mg/kg. This compound also registered a Ki in test [2] of 13.2 nM.
With `O=C(c1ccc(F)cc1)N1Cc2c(-c3ccc(F)cc3)ncn2-c2ccccc21`, the TBPS shift in test [1] is 0.82. Moreover, in the test with Rattus norvegicus, the ED50 is 29.7 mg/kg. The compound also gave a Ki in test [2] of 20.5 nM.
With `CC(C)n1c(=O)c2c(-c3cccc(F)c3)ncn2c2ccccc21`, the TBPS shift in test [1] was 0.31. The same compound yielded a median effective dose (ED50) in the test on Rattus norvegicus greater than 50 mg/kg. In test [2], the Ki is 480 nM.
Turning to `COc1ccc(-c2ncn3c2CN(C(=O)N2CC(C)NC(C)C2)c2ccccc2-3)cc1` (stereo unspecified), the TBPS shift in test [1] turned out to be 0.31. Moreover, the Activity in the test filed under Mus musculus [5] was found to be 0.47. In addition, the ED50 is greater than 30 mg/kg in the test listed under Mus musculus [6] and 0.8 mg/kg in the test with Rattus norvegicus. Moreover, in test [2], the affinity corresponds to a Ki of 1.39 nM.
On to `Cc1ccc(-c2ncn3c2C(C)(C)N(C(=O)N2CCCC2)c2ccccc2-3)cc1`, for which the TBPS shift in test [1] is 1.05. The same compound gave an ED50 with Rattus norvegicus of 17.7 mg/kg. The compound also displayed a Ki in test [2] of 35 nM.
On to `CC(C)n1c(=O)c2c(-c3ccc(Cl)cc3)ncn2c2ccccc21`, for which the TBPS shift in test [1] stood at 0.74. The same compound came in with an ED50 in the test on Rattus norvegicus greater than 50 mg/kg.
For `CN(C)C(=O)N1c2ccccc2-n2cnc(-c3ccccc3)c2C1(C)C`, in test [1], the TBPS shift amounted to 0.45. Also, in test [2], the Ki came out at 478 nM.
`O=C(c1ccccc1F)N1Cc2c(-c3ccc(F)cc3)ncn2-c2ccccc21`: the TBPS shift in test [1] was 0.84. The Ki in test [2] is 42.4 nM.
Take `NC(=O)N1Cc2c(-c3ccc(F)cc3)ncn2-c2ccccc21`: the TBPS shift in test [1] came out at 0.29. In the test with Rattus norvegicus, this compound returned an ED50 greater than 50 mg/kg. Affinity in test [2] was put at a Ki of 216 nM.
The corresponding values for `CC(C)n1c(=O)c2c(-c3ccccc3)ncn2c2ccccc21` are 0.31, greater than 50 mg/kg and 38.5 nM.
As to `CC(C)n1c(=O)c2c(-c3ccccc3)ncn2c2ccc(F)cc21`, the TBPS shift in test [1] is 0.77. This compound registered an ED50 in the test with Rattus norvegicus greater than 50 mg/kg. In test [2], the Ki was determined as 39.6 nM.
With `CC1CN(C(=O)N2Cc3c(-c4ccc(F)cc4)ncn3-c3ccc(F)cc32)CC(C)N1` (stereo unspecified), the TBPS shift in test [1] amounted to 0.72. In addition, the ED50 in the test listed under Mus musculus [6] is greater than 30 mg/kg; with Rattus norvegicus, 0.5 mg/kg. This compound had an inhibition constant (Ki) in test [2] of 2.49 nM.
Take `CC(C)n1c(=O)c2c(-c3ccc(F)cc3)ncn2c2ccc(F)cc21`: in test [1], the TBPS shift came to 0.8. Besides, the ED50 in the test with Rattus norvegicus was greater than 50 mg/kg. Moreover, the Ki in test [2] amounted to 59.4 nM.
`CC1CN(C(=O)N2Cc3c(-c4ccc(F)cc4)ncn3-c3ccc(F)cc32)CC(C)N1C` (stereo unspecified): in test [1], the TBPS shift was found to be 0.64. Besides, the Activity in the test listed under Mus musculus [5] is 0.59. The compound further gave an ED50 in the test on Rattus norvegicus of 1.3 mg/kg.
As for `CN(C)C(=O)N1c2ccccc2-n2cnc(-c3ccc(F)cc3)c2C1(C)C`, the TBPS shift in test [1] turned out to be 0.49. In the test on Rattus norvegicus, this compound gave an ED50 greater than 50 mg/kg. Further, the affinity in test [2], expressed as Ki, was 163 nM.
Regarding `Cc1ccc(-c2ncn3c2C(C)(C)N(C(=O)N(C)C)c2ccccc2-3)cc1`, the TBPS shift in test [1] was 0.71. In the test with Rattus norvegicus, the ED50 is greater than 50 mg/kg. In test [2], this compound had a Ki of 334 nM.
In the case of `COC(=O)N1Cc2c(-c3ccc(F)cc3)ncn2-c2ccccc21`, the TBPS shift in test [1] was determined as 0.53. This compound displayed an ED50 in the test on Rattus norvegicus greater than 50 mg/kg. The same compound had a Ki in test [2] of 47.2 nM.
The corresponding values for `CC(C)(C)NC(=O)N1Cc2c(-c3ccc(F)cc3)ncn2-c2ccccc21` are 1.02, greater than 50 mg/kg and 283 nM.
On to `CC1CN(C(=O)N2Cc3c(-c4ccc(F)cc4)ncn3-c3cccc(Cl)c32)CC(C)N1` (stereo unspecified), for which the TBPS shift in test [1] was found to be 0.31. The ED50 in the test listed under Mus musculus [6] is greater than 30 mg/kg; in the test on Rattus norvegicus, 1.8 mg/kg. The compound further displayed a Ki in test [2] of 33.4 nM.
